# Assays:
# [1] = biological target: T1, Glycogen phosphorylase, liver form (Homo sapiens, UniProt P06737); assay: Inhibition of human liver glycogen phosphorylase a in absence of glucose
# T1 sequence (P06737 whole entry): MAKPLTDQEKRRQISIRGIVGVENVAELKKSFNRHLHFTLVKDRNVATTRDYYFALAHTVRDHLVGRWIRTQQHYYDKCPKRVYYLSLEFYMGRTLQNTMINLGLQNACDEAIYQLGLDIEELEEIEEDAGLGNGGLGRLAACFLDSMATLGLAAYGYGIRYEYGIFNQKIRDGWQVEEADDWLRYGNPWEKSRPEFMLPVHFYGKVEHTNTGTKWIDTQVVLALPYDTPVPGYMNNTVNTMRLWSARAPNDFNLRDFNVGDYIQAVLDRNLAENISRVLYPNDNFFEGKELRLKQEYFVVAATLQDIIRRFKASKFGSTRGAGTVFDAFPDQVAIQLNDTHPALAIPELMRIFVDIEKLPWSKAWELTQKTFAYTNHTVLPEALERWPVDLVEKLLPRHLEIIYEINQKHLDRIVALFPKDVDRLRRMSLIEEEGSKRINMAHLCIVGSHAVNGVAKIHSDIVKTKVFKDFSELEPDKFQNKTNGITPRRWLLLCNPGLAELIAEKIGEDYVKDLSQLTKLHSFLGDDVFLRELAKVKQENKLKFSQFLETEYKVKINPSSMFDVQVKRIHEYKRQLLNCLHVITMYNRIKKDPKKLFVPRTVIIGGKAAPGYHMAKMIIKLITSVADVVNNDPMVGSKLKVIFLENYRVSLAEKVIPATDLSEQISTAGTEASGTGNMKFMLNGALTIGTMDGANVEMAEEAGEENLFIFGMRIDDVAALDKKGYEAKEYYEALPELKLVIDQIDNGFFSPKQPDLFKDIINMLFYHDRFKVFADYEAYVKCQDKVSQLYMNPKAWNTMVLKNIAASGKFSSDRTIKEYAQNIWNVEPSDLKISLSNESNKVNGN
# [2] = biological target: T2, Glycogen phosphorylase, liver form (Homo sapiens) (UniProt P06737); assay: Inhibition of human liver glycogen phosphorylase a in absence of glucose at 10 uM
# T2 sequence (whole entry): T1 sequence (P06737 whole entry)
# [3] = biological target: T1, Glycogen phosphorylase, liver form; assay: Inhibition of human liver glycogen phosphorylase a in presence of glucose
# In short: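 Recombinant human liver GPa assayed in the forward direction by NADPH formation, coupled through phosphoglucomutase (77 U/L) and glucose-6-phosphate dehydrogenase (385 U/L). Conditions: pH 6.8 phosphate buffer with 45 mM KH2PO4, β-NADP, glucose 1,6-bisphosphate, 0.24% glycogen and 10.85 mM glucose. Compounds were added in DMSO before the enzyme; DMSO served as blank and caffeine as positive control. Enzyme addition started the reaction; IC50 was derived by logistic regression.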
Structure (SMILES),IC50 [1] [nM],inhibition [2] [%],IC50 [3] [nM]
O=C(/C=C/c1ccc(Cl)c(Cl)c1)NCCCNC(=O)/C=C/c1ccc(Cl)c(Cl)c1,55000,,
O=C(CCc1ccc(Cl)c(Cl)c1)NCCCCCNC(=O)CCc1ccc(Cl)c(Cl)c1,45000,,
CC(C)(C)OC(=O)N(CCNC(=O)/C=C/c1ccc(Cl)c(Cl)c1)CCNC(=O)/C=C/c1ccc(Cl)c(Cl)c1,,48,
O=C(/C=C/c1ccc(Cl)c(Cl)c1)NCC[S+]([O-])CCNC(=O)/C=C/c1ccc(Cl)c(Cl)c1,310,,26
O=C(/C=C/c1ccc(Cl)c(Cl)c1)NCCCCCNC(=O)/C=C/c1ccc(Cl)c(Cl)c1,260,,23
O=C(/C=C/c1ccc(Cl)c(Cl)c1)NCCSCCNC(=O)/C=C/c1ccc(Cl)c(Cl)c1,450,,12
O=C(/C=C/c1ccc(Cl)c(Cl)c1)NCCCCCCNC(=O)/C=C/c1ccc(Cl)c(Cl)c1,18000,,
O=C(/C=C/c1ccc(Cl)c(Cl)c1)NCCS(=O)(=O)CCNC(=O)/C=C/c1ccc(Cl)c(Cl)c1,1500,,
O=C(/C=C/c1ccc(Cl)c(Cl)c1)NCCCCNC(=O)/C=C/c1ccc(Cl)c(Cl)c1,420,,43
O=C(/C=C/c1ccc(Cl)c(Cl)c1)NCCCCCCCCNC(=O)/C=C/c1ccc(Cl)c(Cl)c1,33000,,
O=C(/C=C/c1ccc(Cl)c(Cl)c1)NCCCCCCCNC(=O)/C=C/c1ccc(Cl)c(Cl)c1,11000,,
O=C(/C=C/c1ccc(Cl)c(Cl)c1)NCCNCCNC(=O)/C=C/c1ccc(Cl)c(Cl)c1,,51,
O=C(/C=C\c1ccc(Cl)c(Cl)c1)NCCCCCNC(=O)/C=C\c1ccc(Cl)c(Cl)c1,,36,
O=C(/C=C/c1ccc(Cl)c(Cl)c1)NCCOCCNC(=O)/C=C/c1ccc(Cl)c(Cl)c1,430,,26
CCCNC(=O)/C=C/c1ccc(Cl)c(Cl)c1,,0,
O=C(C#Cc1ccc(Cl)c(Cl)c1)NCCCCCNC(=O)C#Cc1ccc(Cl)c(Cl)c1,59000,,
O=C(/C=C/c1ccc(Cl)c(Cl)c1)NCCNC(=O)/C=C/c1ccc(Cl)c(Cl)c1,20000,,

# Source: ChEMBL document CHEMBL1151794, “Synthesis and pharmacological evaluation of bis-3-(3,4-dichlorophenyl)acrylamide derivatives as glycogen phosphorylase inhibitors” (Bioorg Med Chem, 2008)
